Reference: PMC6714607 (ACS Omega, 2019)

Tests used:
Type in all cases: cell-based
U87MG cells = assay: FACS analysis of FITC-labeled PNA conjugate uptake; details: 0.5 μM, 2 h
Outline: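 U87MG cells were seeded at 2.0×10^5 per well and left to adhere overnight. They were given 0.5 μM FITC-labelled conjugate in DMEM with 10% FCS for 2 h at 37 °C, either alone, with 10 mM NaN3 plus 10 mM 2-deoxy-D-glucose, or held at 4 °C. Cells were PBS-washed, trypsinised, pelleted, resuspended in cold PBS and filtered. Flow cytometry used 488 nm excitation, gated on untreated cells, and gave the % FITC-positive cells. Each condition was run in two repeats.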

U87MG glioblastoma cells [1] = assay: Confocal colocalization with Lyso-Tracker Red and Hoechst; details: 0.5 μM, 3 h, 37 °C, Lyso-Tracker Red and Hoechst staining
Outline: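 U87MG cells were plated 12 h beforehand on glass chamber slides and grown to 70–80% confluence. They were given 0.5 μM FITC-labelled conjugate in fresh complete medium for 3 h at 37 °C under 5% CO2, then washed twice with PBS. Staining was 50 nM LysoTracker Red for 20–30 min at 37 °C, PBS washes, then 0.01 mM Hoechst for 15 min. Cells were fixed in 4% formaldehyde and imaged by confocal laser scanning microscopy.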

miR-155 = miR-155 expression by quantitative RT-PCR after PNA conjugate treatment; details: U87MG cells, 0.5 μM PNA conjugate, 24 h, 37 °C, qRT-PCR in triplicates
Outline: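 U87MG cells were treated with 0.5 μM conjugate or its scrambled-sequence control for 24 h at 37 °C. Total microRNA was isolated, and cDNA was synthesised from 1 μg RNA. miR-155 was quantified by SYBR Green real-time PCR with miR-155-specific primers, in triplicate.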

U87MG glioblastoma cells [2] = assay: XTT cell viability assay, U87MG; details: 1 μM, 72 h, 37 °C, triplicates in 96-well plates
Outline: (§1)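 Cells were grown in DMEM with 10% FCS and penicillin/streptomycin, then seeded at 3×10^3 per well in 96-well plates. After 24 h attachment, the medium was replaced and conjugate or its scrambled-sequence control was added. Plates were incubated 72 h at 37 °C in humidified 5% CO2, and proliferation was read by XTT assay per the kit instructions.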

[3] = test system: THESCs uterus (immortalized fibroblast) cells; assay: XTT cell viability assay, THESCs uterus; details: 1 μM, 72 h, 37 °C, triplicates in 96-well plates
Outline: as §1

[4] = test system: normal uterus human fibroblast cells produced from a patient (Nf08 uterus); assay: XTT cell viability assay, Nf08 uterus; details: 1 μM, 72 h, 37 °C, triplicates in 96-well plates, Figure S9
Outline: as §1

U87MG glioblastoma cells [5] = assay: Colony formation; details: 1.0 μM for 24 h, colonies counted after 2 weeks, triplicates
Outline: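 U87MG cells in DMEM with 10% FCS were treated for 24 h with 1.0 μM conjugate or its scrambled-sequence control. Cells were then seeded at 1000 and 500 per well in triplicate six-well plates. After 14 days, colonies were fixed with 2.5% glutaraldehyde for 10 min, stained with 1% methylene blue and counted. Colony numbers were taken from the triplicate plates.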

FITC-Ahx-5′-ACCCCTATCACAATTAGCATTAA-3′-C9 (head to tail) [C9–PNA–FITC]
cellular uptake at 4 °C (ATP depletion) by FACS (U87MG cells; 4 °C, versus control at 37 °C, two repeats): clear decrease in cellular uptake
cellular uptake with 10 mM NaN3/10 mM 2-deoxy-D-glucose by FACS (U87MG cells; 37 °C, versus control without inhibitors, two repeats): clear decrease in cellular uptake
cellular localization of FITC-labeled PNA (U87MG glioblastoma cells [1]): predominantly found in lysosomes and, to a lesser extent, in nuclei
cellular uptake by confocal microscopy of stained, fixed cells (U87MG glioblastoma cells [1]): strong punctate green signals

5′-ACCCCTATCACAATTAGCATTAA-3′-C9 (head to tail) [C9–PNA]
decrease in miR-155 in comparison to the scrambled control (miR-155): over 80%
reduction in cell viability in comparison to the C9–PNA-Scr control (U87MG glioblastoma cells [2]): > 80%
effect on viability of THESCs uterus cells [3]: negligible effects
effect on viability of Nf08 uterus normal human fibroblast cells [4]: negligible effects
colony formation (U87MG glioblastoma cells [5]): substantial decrease in colony formation

FITC-Ahx-5′-ACCCCTATCACAATTAGCATTAA-3′-dK4 [dK4–PNA–FITC]
cellular uptake, change in FITC fluorescence by FACS (U87MG cells; 37 °C, complete medium, flow cytometry 488 nm): almost no change in fluorescence
cellular uptake by confocal microscopy of stained, fixed cells (U87MG glioblastoma cells [1]): negligible uptake

5′-ACCCAATCGTCAGATTCCATATA-3′-C9 (head to tail) [C9–PNA-Scr]
effect on viability of THESCs uterus cells [3]: negligible effects
effect on viability of Nf08 uterus normal human fibroblast cells [4]: negligible effects
